Blank lines part the entries; values can stand above or below the compound they belong to. Activity calls are given as the source filed them. No cut-off for these calls is given here.
Tests used:
[1] = biological target: T1, Cystathionine beta-synthase (Homo sapiens, UniProt P35520); experiment: Inhibition of full-length GST-fused human CBS assessed as reduction in H2S production using 2 mM […] as substrate preincubated for 3 mins followed by substrate addition
T1 sequence (P35520 whole entry): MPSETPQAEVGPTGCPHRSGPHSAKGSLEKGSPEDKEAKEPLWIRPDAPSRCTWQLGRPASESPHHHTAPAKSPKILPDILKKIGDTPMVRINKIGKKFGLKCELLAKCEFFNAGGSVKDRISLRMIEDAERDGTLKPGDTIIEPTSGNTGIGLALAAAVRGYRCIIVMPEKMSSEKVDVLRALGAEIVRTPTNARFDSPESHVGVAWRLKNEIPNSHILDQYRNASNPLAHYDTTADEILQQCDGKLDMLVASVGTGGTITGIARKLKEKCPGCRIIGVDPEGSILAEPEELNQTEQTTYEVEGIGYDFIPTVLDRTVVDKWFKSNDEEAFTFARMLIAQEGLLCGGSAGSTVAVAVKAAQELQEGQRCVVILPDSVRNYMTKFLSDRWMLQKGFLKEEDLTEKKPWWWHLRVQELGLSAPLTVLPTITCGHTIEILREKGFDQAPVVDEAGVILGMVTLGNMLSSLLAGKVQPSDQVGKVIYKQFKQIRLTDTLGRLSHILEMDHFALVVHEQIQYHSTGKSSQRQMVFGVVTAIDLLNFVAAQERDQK
Procedure, shortened: (§1)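 Lead sulfide H2S assay on purified human CBS (5 μg, wild-type or alanine mutant) in 200 μL of 50 mM HEPES pH 7.4 with 5% DMSO and 0.4 mM lead nitrate. Enzyme and 2 mM homocysteine preincubated 3 min at 37 °C, then 2 mM cysteine added. Lead sulfide read at 390 nm (ε 5500 M−1 cm−1). Activity is relative to a DMSO control, mean ± SD (n = 3). The detergent test included 0.01% Triton X-100.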

[2] = biological target: T2, Cystathionine beta-synthase (Homo sapiens) (UniProt P35520); experiment: Non-competitive inhibition of full-length GST-fused human CBS using […] as substrate by Lineweaver-burk plot analysis
T2 sequence (whole entry): T1 sequence (P35520 whole entry)

HT-29 [3] = experiment: Antiproliferative activity against human HT-29 cells after 24 hrs by CCK8 assay; assay type: functional, cell-based; settings: HT-29, 24 h
Procedure, shortened: (§2)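 HT29 cells grown in DMEM with 10% FBS and 1% penicillin–streptomycin, 37 °C, 5% CO2. Seeded at 1 × 10^4 cells/well, cultured 24 h, then exposed to varying compound concentrations for 24 h. CCK-8 added for 2 h at 37 °C and OD450 read. Viability expressed as % of untreated medium control. IC50 fitted from means ± SD (n = 4). Knockdown cells were transfected with CBS siRNA for 48 h beforehand.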

HT-29 [4] = experiment: Antiproliferative activity against human HT-29 cells harboring CBS SiRNA after 24 hrs by CCK8 assay; assay type: functional, cell-based; settings: HT-29, 24 h; procedure, shortened: as §2
Mus musculus [5] = experiment: Toxicity in BALB/c nude mouse xenografted with human HT-29 cells assessed as effect on body weight at 10 mg/kg, sc administered once daily for 6 days followed by 1 day interval and subsequent dosing for 6 days; assay type: organism-based; settings: in vivo
Procedure, shortened: (§3)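 Male BALB/c nude mice, five weeks old, given s.c. HT29 cells (100 μL of 1 × 10^7 cells/mL) in the right armpit. Randomized when tumours reached about 100 mm3. Daily s.c. dosing at 3 or 10 mg/kg/d, vehicle 1% DMSO with 0.5% carboxymethylcellulose in PBS, 6 d on and 1 d off, 12 treatments in total, n = 6. Tumour volume by calipers (0.5 × L × W²) and body weight monitored. Tumours excised and weighed on day 28.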

HT-29 [6] = experiment: Antitumor activity against human HT-29 cells xenografted in BALB/c nude mouse assessed as tumor growth inhibition at 10 mg/kg, sc administered once daily for 6 days followed by 1 day interval and subsequent dosing for 6 days; assay type: functional, organism-based; procedure, shortened: as §3
HT-29 [7] = experiment: Antitumor activity against human HT-29 cells xenografted in BALB/c nude mouse assessed as reduction in tumor weight at 10 mg/kg, sc administered once daily for 6 days followed by 1 day interval and subsequent dosing for 6 days relative to control; assay type: functional; design: scale not given: the % may be the effect or the level left; procedure, shortened: as §3
[8] = biological target: T2, Cystathionine beta-synthase (Homo sapiens); experiment: Competitive inhibition of full-length GST-fused human CBS up to 10 uM using […] as substrate by Lineweaver-burk plot analysis
[9] = biological target: T1, Cystathionine beta-synthase; experiment: Inhibition of full-length GST-fused human CBS assessed as reduction in H2S production using 20 mM […] as substrate preincubated for 3 mins followed by substrate addition
Procedure, shortened: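 Same lead sulfide H2S assay on purified human wild-type CBS (5 μg, 50 mM HEPES pH 7.4, 5% DMSO, 0.4 mM lead nitrate, 37 °C), with cysteine raised to 20 mM and homocysteine kept at 2 mM. Lead sulfide read at 390 nm.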

[10] = biological target: T1, Cystathionine beta-synthase; experiment: Inhibition of full-length GST-fused human CBS assessed as reduction in H2S production using […] as substrate preincubated for 3 mins followed by substrate addition measured in presence of Triton X-100; procedure, shortened: as §1
[11] = biological target: Cystathionine beta-synthase (Homo sapiens, UniProt P35520, T193A); experiment: Inhibition of human CBS T193A mutant assessed as reduction in H2S production using […] as substrate preincubated for 3 mins followed by substrate addition; procedure, shortened: as §1
[12] = biological target: Cystathionine beta-synthase (Homo sapiens, UniProt P35520, N194A); experiment: Inhibition of human CBS N194A mutant assessed as reduction in H2S production using 2 mM […] as substrate preincubated for 3 mins followed by substrate addition; procedure, shortened: as §1
[13] = biological target: Cystathionine beta-synthase (Homo sapiens, UniProt P35520, H203A); experiment: Inhibition of human CBS H203A mutant assessed as reduction in H2S production using […] preincubated for 3 mins followed by substrate addition; procedure, shortened: as §1
[14] = biological target: Cystathionine beta-synthase (Homo sapiens, UniProt P35520, Y223A); experiment: Inhibition of human CBS Y223A mutant assessed as reduction in H2S production using 2 mM […] as substrate preincubated for 3 mins followed by substrate addition; procedure, shortened: as §1
[15] = biological target: Cystathionine beta-synthase (Homo sapiens, UniProt P35520, Y308A); experiment: Inhibition of human CBS Y308A mutant assessed as reduction in H2S production using 2 mM […] as substrate preincubated for 3 mins followed by substrate addition; procedure, shortened: as §1
Homo sapiens [16] = species on record: Homo sapiens; experiment: Selectivity ratio of IC50 for human CBS H203A mutant to IC50 for full-length GST-fused human CBS
Homo sapiens [17] = species on record: Homo sapiens; experiment: Selectivity ratio of IC50 for human CBS Y308A mutant to IC50 for full-length GST-fused human CBS
[18] = Selectivity ratio of IC50 for human HT-29 cells harboring CBS SiRNA to IC50 for human HT-29 cells; assay type: functional
HT-29 [19] = experiment: Induction of apoptosis in human HT-29 cells at 0.5 uM after 24 hrs by Annexin V-FITC/propidium iodide staining based flow cytometry relative to control; assay type: functional
Procedure, shortened: (§4)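 HT29 cells seeded at 5 × 10^5 per well and treated 24 h with 0.5, 1 or 2 μM compound. Cells trypsinized, washed in cold PBS, stained with FITC–Annexin V and PI for 15 min in the dark at room temperature. 10 000 cells analysed by flow cytometry. Annexin V-positive percentage reported as mean ± SD of three independent experiments.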

HT-29 [20] = experiment: Induction of apoptosis in human HT-29 cells at 1 uM after 24 hrs by Annexin V-FITC/propidium iodide staining based flow cytometry relative to control; assay type: functional; procedure, shortened: as §4
HT-29 [21] = experiment: Induction of apoptosis in human HT-29 cells at 2 uM after 24 hrs by Annexin V-FITC/propidium iodide staining based flow cytometry relative to control; assay type: functional; procedure, shortened: as §4
HT-29 [22] = experiment: Induction of apoptosis in human HT-29 cells after 24 hrs by Annexin V-FITC/propidium iodide staining based flow cytometry; assay type: functional, cell-based; procedure, shortened: as §4
Mus musculus [23] = experiment: Toxicity in BALB/c nude mouse xenografted with human HT-29 cells assessed as effect on body weight at 3 to 10 mg/kg, sc administered once daily for 6 days followed by 1 day interval and subsequent dosing for 6 days; assay type: organism-based; settings: in vivo; procedure, shortened: as §3
HT-29 [24] = experiment: Antitumor activity against human HT-29 cells xenografted in sc dosed BALB/c nude mouse assessed as tumor growth inhibition administered once daily for 6 days followed by 1 day interval and subsequent dosing for 6 days; assay type: functional, organism-based; procedure, shortened: as §3

Chain of Cystathionine beta-synthase (Homo sapiens, UniProt P35520, H203A) (P35520 whole entry H203A): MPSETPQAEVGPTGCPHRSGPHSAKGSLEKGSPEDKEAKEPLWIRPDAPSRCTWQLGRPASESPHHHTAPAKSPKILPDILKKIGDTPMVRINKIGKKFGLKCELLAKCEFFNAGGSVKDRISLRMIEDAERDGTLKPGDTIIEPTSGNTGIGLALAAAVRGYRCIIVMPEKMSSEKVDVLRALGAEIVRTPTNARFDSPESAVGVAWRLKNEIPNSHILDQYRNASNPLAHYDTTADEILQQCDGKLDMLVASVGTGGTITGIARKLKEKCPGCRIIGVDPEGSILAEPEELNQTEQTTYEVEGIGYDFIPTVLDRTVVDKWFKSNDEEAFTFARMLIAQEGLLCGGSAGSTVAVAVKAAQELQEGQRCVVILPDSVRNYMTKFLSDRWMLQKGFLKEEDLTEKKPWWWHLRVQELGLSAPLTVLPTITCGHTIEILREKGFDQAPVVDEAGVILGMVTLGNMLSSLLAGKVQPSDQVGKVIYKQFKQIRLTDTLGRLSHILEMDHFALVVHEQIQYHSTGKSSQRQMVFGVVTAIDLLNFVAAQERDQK
Chain of Cystathionine beta-synthase (Homo sapiens, UniProt P35520, N194A) (P35520 whole entry N194A): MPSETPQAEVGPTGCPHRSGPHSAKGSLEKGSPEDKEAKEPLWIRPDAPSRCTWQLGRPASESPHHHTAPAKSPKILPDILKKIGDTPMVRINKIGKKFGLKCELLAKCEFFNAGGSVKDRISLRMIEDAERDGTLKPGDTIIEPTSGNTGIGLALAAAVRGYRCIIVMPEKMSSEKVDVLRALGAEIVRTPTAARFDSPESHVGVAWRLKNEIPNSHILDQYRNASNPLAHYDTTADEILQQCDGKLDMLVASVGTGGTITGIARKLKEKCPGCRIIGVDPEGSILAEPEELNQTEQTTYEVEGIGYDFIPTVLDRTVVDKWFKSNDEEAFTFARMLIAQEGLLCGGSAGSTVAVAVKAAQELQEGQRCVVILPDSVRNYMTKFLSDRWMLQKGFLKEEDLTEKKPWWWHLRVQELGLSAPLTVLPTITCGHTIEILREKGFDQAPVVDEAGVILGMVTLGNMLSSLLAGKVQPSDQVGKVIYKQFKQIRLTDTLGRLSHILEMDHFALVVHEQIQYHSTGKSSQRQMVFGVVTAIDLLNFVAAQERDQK
Chain of Cystathionine beta-synthase (Homo sapiens, UniProt P35520, T193A) (P35520 whole entry T193A): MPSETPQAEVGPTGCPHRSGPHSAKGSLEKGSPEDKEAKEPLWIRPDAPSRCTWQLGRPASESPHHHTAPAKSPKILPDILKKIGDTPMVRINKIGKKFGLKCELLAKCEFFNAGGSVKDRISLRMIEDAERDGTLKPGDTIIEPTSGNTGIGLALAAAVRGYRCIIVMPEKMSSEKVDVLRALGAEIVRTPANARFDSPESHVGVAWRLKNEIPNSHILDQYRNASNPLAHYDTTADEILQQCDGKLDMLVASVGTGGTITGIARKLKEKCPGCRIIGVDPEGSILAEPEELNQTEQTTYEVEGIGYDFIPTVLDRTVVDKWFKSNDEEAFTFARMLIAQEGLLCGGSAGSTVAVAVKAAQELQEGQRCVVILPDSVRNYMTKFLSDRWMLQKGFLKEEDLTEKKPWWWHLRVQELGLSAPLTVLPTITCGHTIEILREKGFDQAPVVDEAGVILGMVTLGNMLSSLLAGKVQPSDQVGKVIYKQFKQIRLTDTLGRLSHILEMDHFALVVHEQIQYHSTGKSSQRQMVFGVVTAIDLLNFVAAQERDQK
Chain of Cystathionine beta-synthase (Homo sapiens, UniProt P35520, Y223A) (P35520 whole entry Y223A): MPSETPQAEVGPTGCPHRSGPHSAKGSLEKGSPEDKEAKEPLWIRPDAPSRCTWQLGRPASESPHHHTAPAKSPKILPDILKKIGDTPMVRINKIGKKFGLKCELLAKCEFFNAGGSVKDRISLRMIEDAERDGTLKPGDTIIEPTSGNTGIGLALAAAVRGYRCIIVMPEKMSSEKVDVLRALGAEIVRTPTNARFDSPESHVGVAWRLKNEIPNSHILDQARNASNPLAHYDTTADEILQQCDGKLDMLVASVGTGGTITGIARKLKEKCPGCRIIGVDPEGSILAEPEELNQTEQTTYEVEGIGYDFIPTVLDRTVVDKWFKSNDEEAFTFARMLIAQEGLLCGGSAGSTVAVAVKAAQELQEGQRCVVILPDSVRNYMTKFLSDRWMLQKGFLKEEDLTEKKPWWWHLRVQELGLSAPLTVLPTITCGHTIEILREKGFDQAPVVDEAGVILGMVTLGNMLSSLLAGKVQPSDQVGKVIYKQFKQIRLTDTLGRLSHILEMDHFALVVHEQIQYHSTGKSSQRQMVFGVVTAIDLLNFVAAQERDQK
Chain of Cystathionine beta-synthase (Homo sapiens, UniProt P35520, Y308A) (P35520 whole entry Y308A, the tested form may be a part): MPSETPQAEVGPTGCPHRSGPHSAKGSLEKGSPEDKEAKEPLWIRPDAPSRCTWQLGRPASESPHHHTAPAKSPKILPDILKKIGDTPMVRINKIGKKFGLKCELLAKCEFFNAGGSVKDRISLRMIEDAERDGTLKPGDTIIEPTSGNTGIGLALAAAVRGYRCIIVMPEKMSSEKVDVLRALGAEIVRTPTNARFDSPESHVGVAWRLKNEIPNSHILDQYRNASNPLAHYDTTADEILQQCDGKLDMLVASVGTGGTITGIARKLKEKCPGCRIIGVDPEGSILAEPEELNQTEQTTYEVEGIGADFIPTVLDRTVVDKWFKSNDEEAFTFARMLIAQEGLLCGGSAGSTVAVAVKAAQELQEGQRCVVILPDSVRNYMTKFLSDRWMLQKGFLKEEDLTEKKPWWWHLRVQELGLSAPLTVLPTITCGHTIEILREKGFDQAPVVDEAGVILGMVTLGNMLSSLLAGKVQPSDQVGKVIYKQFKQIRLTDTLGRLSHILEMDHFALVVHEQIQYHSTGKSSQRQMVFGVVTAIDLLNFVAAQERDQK

IC50 [1]: 7.5 µM | inhibition [2]: Active | IC50 (HT-29 [3]): 159 µM | IC50 (HT-29 [4]): 287 µM
SMILES: NOCC(=O)O [CARBOXYMETHOXYLAMINE]
Activity (Mus musculus [5]): Non-Toxic | TGI (HT-29 [6]): Active | Activity (HT-29 [7]): 44%

inhibition [8]: Active | IC50 [1]: 0.9 µM | IC50 [9]: 5.5 µM | IC50 [10]: 1.4 µM | IC50 [11]: 11.2 µM | IC50 [12]: 18.7 µM | IC50 [13]: 43 µM | IC50 [14]: 16.9 µM | IC50 [15]: 24 µM | Ratio IC50 (Homo sapiens [16]): 48 | Ratio IC50 (Homo sapiens [17]): 27 | IC50 (HT-29 [3]): 1.6 µM | IC50 (HT-29 [4]): 4.7 µM
SMILES: COc1ccc([C@H]2Oc3cc(O)cc(O)c3C(=O)[C@@H]2[C@H]2C(=O)c3c(O)cc(O)cc3O[C@@H]2c2ccc(O)cc2)cc1 [SIKOKIANIN C]
Ratio IC50 [18]: 3 | Activity (HT-29 [19]): 17.1% | Activity (HT-29 [20]): 22% | Activity (HT-29 [21]): 31.5% | Activity (HT-29 [22]): Dose-dependent effect | Activity (Mus musculus [23]): Non-Toxic | Activity (HT-29 [24]): Dose-dependent effect | Activity (HT-29 [7]): 46%

Source: ChEMBL document CHEMBL4257472, “Antitumor effect of sikokianin C, a selective cystathionine β-synthase inhibitor, against human colon cancer in vitro and in vivo” (Medchemcomm, 2018)
